Results reported in ChEMBL document CHEMBL1155940, “Synthesis and preliminary pharmacological evaluation of novel derivatives of L-beta-threo-benzylaspartate as inhibitors of the neuronal glutamate transporter EAAT3” (Bioorg Med Chem, 2008).

species on record: Homo sapiens; assay: Selectivity for human EAAT3 over human EAAT2 expressed in mouse C17.2 cells; assay type: cell-based

Row | SMILES | fold change (FC)
1 | N[C@H](C(=O)O)[C@H](Cc1ccccc1)C(=O)O | 10

species on record: Homo sapiens; assay: Selectivity for human EAAT3 over human EAAT1 expressed in mouse C17.2 cells; assay type: cell-based

Row | SMILES | fold change (FC)
2 | N[C@H](C(=O)O)[C@H](Cc1ccccc1)C(=O)O | 10

target: T1, Excitatory amino acid transporter 3 (Homo sapiens, UniProt P43005); assay: Displacement of [3H]D-aspartate from human EAAT3 expressed in mouse C17.2 cells; assay type: cell-based
T1 sequence (P43005 whole entry): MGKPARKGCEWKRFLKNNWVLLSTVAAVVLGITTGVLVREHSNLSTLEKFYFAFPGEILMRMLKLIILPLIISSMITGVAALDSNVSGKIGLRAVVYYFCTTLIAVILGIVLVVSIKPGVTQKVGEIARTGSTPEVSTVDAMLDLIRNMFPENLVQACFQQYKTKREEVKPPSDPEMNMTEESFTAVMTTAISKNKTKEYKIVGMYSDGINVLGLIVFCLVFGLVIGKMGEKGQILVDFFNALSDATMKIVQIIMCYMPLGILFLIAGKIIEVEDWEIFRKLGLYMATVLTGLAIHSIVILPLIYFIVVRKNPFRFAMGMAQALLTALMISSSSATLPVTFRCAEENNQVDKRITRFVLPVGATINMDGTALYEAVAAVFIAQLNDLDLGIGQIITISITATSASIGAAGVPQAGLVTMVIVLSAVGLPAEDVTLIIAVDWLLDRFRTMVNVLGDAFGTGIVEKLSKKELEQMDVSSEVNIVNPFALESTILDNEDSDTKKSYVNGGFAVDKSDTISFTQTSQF
Method in brief: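 C17.2 neuroprogenitor cells (passages 10–20) seeded at 5 × 10^4/well, transiently transfected with human EAAT3 plasmid 24 h after plating, assayed 24 h later. Cells preincubated 5 min at 37°C in HEPES-buffered saline, pH 7.4, then given 1 µM 3H-D-aspartate with varying inhibitor concentrations. Rinsed with ice-cold buffer after uptake and read by scintillation counting. Corrected for 4°C background. IC50 from a one-site fit, ±SEM.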

Row | SMILES | IC50
3 | N[C@H](C(=O)O)[C@H](Cc1cccc(F)c1)C(=O)O | 2.46 µM
4 | N[C@H](C(=O)O)[C@@H](Cc1cccc(F)c1)C(=O)O | 21.1 µM

target: T2, Excitatory amino acid transporter 3 (Homo sapiens) (UniProt P43005); assay: Residual [3H]D-aspartate uptake at human EAAT3 expressed in mouse C17.2 cells at 100 uM relative to control
T2 sequence (whole entry): T1 sequence (P43005 whole entry)

Row | SMILES | residual activity
5 | N[C@H](C(=O)O)[C@H](Cc1ccccc1)C(=O)O | 1%
6 | N[C@H](C(=O)O)C(Cc1ccc2ccccc2c1)C(=O)O (stereo not given in full) | 68%
7 | N[C@H](C(=O)O)C(Cc1c(Cl)cccc1Cl)C(=O)O (stereo not given in full) | 86%
8 | N[C@H](C(=O)O)C(Cc1ccc([N+](=O)[O-])cc1)C(=O)O (stereo not given in full) | 65%
9 | N[C@H](C(=O)O)C(Cc1cccc([N+](=O)[O-])c1)C(=O)O (mixture of isomers) | 29%

Next, values leading:

Row | residual activity | SMILES
10 | 36% | Cc1cc(C)cc(CC(C(=O)O)[C@H](N)C(=O)O)c1 (mixture of isomers)
11 | 33% | Cc1cccc(CC(C(=O)O)[C@H](N)C(=O)O)c1 (mixture of isomers)
12 | 8% | N[C@H](C(=O)O)C(Cc1cccc(Br)c1)C(=O)O (mixture of isomers)
13 | 4% | N[C@H](C(=O)O)C(Cc1ccccc1)C(=O)O (stereo not given in full)
14 | 7% | N[C@H](C(=O)O)C(Cc1ccc(F)cc1)C(=O)O (mixture of isomers)
15 | 0% | N[C@H](C(=O)O)C(Cc1cccc(F)c1)C(=O)O (stereo not given in full)
